Laboratory results published in ChEMBL document CHEMBL1142725, “Synthesis and discovery of pyrazine-pyridine biheteroaryl as a novel series of potent vascular endothelial growth factor receptor-2 inhibitors” (J Med Chem, 2005).

Key:
[1] = biological target: Cyclin-dependent kinase 1 (Homo sapiens, UniProt P06493); test: Inhibition of human cyclin-dependent kinase 1
[2] = biological target: Vascular endothelial growth factor receptor 2 (Homo sapiens, UniProt P35968); test: Inhibition of human vascular endothelial growth factor receptor 2
[3] = biological target: cAMP-dependent protein kinase (PKA) (Homo sapiens, UniProt P22694+P17612+P22612); test: Inhibition of protein kinase A; assay type: protein assay
[4] = biological target: Cyclin-dependent kinase 4 (Homo sapiens, UniProt P11802); test: Inhibition of cyclin-dependent kinase 4
HeLa = test: Inhibitory concentration against Proliferation of HeLa cells (cervical adenocarcinoma); assay type: functional, cell-based; conditions: Homo sapiens
How it was run: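 HeLa cells grown in MEM with 0.1 mM nonessential amino acids, 1 mM pyruvate, 2 mM L-glutamine and 10% FCS at 37 °C, 5% CO2. Seeded in scintillating microplates in complete medium and incubated 24 h. Compound added for 24 h, then 0.2 µCi methyl-[14C]thymidine per well for a further 24 h.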

[5] = biological target: Protein kinase C gamma type (Homo sapiens, UniProt P05129); test: Inhibition of protein kinase C gamma
Casein kinase II = Casein kinase II (Homo sapiens, UniProt P19784+P67870+P68400); test: Inhibition of casein kinase II; assay type: protein-complex assay
[6] = biological target: Vascular endothelial growth factor receptor (Homo sapiens, UniProt P17948+P35916+P35968); test: Inhibition of VEGF-stimulated human umbilical vein endothelial cell proliferation; assay type: functional, cell-based
How it was run: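 HUVEC trypsinized and seeded in F-12K with 0.2% heat-inactivated FBS, stimulated with 2 ng/well VEGF with or without compound. BrdU added 24 h after VEGF, then incubated another 20-24 h. Incorporation read by BrdU cell-proliferation ELISA.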

[7] = biological target: Mitogen-activated protein kinase 1 (Homo sapiens, UniProt P28482); test: Inhibition of mitogen activated protein kinase (ERK2)
[8] = biological target: Fibroblast growth factor receptor 2 (Homo sapiens, UniProt P21802); test: Inhibition of fibroblast growth factor receptor 2
[9] = biological target: Protein kinase C beta type (Homo sapiens, UniProt P05771); test: Inhibition of protein kinase C beta 2
Protein kinase C beta type, sequence (P05771 whole entry): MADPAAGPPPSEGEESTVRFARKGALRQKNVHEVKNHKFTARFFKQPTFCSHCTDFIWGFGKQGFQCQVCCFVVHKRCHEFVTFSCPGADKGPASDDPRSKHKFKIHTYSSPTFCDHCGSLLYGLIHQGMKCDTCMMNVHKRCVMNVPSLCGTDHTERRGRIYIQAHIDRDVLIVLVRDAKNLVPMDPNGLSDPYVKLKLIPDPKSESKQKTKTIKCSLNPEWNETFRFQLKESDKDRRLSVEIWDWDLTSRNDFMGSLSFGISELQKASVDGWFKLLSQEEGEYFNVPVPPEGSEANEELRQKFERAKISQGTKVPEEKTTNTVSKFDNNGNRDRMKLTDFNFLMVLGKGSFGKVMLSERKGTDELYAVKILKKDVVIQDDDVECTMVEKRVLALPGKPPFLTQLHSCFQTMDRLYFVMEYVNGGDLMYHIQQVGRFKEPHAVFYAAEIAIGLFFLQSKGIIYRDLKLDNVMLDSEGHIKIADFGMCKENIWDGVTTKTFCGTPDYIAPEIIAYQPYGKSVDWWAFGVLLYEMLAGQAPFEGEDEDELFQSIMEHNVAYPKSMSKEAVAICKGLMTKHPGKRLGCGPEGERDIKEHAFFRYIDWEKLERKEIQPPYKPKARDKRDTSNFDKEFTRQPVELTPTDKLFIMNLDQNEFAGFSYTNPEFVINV

Vascular endothelial growth factor receptor 2, sequence (P35968 whole entry): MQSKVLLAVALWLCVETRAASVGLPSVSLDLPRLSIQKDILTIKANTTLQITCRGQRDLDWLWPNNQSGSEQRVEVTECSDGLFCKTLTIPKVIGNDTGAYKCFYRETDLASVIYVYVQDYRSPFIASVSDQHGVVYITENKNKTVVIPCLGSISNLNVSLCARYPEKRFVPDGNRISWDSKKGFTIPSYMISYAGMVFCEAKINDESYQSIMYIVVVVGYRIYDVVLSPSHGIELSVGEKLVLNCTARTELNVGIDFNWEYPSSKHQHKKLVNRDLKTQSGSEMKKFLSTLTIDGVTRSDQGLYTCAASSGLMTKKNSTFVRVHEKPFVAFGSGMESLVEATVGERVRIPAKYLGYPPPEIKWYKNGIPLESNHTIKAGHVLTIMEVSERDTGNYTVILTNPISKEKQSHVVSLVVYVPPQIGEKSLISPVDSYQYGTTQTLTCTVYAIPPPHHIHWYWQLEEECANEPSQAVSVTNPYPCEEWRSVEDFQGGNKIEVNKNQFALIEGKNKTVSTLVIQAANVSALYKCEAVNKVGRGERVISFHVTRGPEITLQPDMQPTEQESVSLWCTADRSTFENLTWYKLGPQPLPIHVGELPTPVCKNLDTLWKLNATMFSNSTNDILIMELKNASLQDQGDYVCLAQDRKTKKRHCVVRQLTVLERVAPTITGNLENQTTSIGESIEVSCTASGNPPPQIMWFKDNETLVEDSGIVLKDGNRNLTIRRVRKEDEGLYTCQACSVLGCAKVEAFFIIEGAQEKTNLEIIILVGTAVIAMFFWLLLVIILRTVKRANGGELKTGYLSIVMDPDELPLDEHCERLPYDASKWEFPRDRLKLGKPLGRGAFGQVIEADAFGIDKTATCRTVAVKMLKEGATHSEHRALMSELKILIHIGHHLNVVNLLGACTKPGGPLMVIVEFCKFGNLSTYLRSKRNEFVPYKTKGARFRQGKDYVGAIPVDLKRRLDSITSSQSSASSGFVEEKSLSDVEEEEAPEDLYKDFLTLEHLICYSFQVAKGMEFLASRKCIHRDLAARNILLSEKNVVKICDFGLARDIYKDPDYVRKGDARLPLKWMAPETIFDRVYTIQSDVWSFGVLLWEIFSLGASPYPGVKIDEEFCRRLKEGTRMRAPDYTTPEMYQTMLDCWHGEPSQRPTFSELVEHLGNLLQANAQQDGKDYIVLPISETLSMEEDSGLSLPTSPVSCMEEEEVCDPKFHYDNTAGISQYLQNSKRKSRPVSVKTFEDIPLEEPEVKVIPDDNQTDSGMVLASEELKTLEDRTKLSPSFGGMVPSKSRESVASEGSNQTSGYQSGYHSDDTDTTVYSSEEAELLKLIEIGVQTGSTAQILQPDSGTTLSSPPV
Cyclin-dependent kinase 1, sequence (P06493 whole entry): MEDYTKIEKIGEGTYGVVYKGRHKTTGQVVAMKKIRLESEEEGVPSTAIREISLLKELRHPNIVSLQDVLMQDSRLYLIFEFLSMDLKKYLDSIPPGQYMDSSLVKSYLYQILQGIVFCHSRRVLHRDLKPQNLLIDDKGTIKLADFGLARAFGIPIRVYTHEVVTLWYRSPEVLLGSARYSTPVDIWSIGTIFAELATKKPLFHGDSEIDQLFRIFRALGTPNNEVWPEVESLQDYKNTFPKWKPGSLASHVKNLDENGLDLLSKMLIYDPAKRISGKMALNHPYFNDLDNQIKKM
Fibroblast growth factor receptor 2, sequence (P21802 whole entry): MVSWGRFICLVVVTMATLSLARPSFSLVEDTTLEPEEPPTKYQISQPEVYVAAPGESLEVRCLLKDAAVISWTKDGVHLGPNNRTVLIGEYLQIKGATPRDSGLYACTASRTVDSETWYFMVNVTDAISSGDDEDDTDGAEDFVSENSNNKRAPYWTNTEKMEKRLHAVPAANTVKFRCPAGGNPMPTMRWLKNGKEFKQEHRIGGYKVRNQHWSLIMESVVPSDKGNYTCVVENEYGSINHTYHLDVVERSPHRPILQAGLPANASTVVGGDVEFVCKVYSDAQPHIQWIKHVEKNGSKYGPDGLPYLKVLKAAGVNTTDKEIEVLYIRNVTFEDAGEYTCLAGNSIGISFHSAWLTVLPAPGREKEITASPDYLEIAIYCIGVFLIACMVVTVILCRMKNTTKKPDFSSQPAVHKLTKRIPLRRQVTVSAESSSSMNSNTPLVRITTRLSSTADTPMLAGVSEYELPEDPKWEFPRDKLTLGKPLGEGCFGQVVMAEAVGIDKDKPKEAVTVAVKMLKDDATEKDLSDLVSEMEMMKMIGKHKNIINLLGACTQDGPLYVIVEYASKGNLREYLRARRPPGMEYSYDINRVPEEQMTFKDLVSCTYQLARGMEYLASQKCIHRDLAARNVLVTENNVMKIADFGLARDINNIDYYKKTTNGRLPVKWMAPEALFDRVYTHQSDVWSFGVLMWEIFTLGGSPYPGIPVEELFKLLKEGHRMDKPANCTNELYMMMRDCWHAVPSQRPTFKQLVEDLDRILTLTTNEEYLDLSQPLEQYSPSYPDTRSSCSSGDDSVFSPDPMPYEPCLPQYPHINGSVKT
Mitogen-activated protein kinase 1, sequence (P28482 whole entry): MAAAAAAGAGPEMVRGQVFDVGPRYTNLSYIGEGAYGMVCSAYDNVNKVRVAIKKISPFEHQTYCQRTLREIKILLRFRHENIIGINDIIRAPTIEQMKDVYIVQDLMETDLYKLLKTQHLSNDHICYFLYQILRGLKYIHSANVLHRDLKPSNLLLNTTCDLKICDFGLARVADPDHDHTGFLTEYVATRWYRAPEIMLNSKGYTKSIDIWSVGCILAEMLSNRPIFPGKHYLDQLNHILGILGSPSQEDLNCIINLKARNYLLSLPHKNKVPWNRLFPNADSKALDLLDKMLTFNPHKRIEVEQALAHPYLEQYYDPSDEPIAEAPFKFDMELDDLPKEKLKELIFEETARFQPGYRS
Cyclin-dependent kinase 4, sequence (P11802 whole entry): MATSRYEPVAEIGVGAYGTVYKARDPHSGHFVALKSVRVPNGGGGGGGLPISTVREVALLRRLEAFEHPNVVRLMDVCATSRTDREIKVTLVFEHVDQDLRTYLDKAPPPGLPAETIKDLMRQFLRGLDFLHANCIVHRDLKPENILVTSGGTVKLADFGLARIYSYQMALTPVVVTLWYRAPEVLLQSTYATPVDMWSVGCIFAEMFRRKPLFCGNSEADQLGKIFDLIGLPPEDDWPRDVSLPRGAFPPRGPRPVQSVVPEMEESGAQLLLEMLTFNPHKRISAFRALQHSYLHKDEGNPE

Row | SMILES | IC50 [1] [nM] | IC50 [2] [nM] | also measured
1 | OCCCNc1cccc(-c2cncc(Nc3cccc(Cl)c3)n2)n1 | > 10000 | > 10000 | 
2 | OCCCNc1cc(-c2cncc(Nc3cccc(Cl)c3)n2)ccn1 | 500 | 500 | 
3 | OCCCNc1cncc(-c2ncc(Nc3cccc(Cl)c3)cn2)c1 | > 10000 | > 10000 | 
4 | OCCCNc1cncc(-c2cncc(Nc3cccc(Cl)c3)n2)c1 |  | 84 | IC50 [3]: > 10000 nM; IC50 [4]: > 10000 nM; IC50 (HeLa): > 10000 nM; IC50 [5]: > 10000 nM; IC50 (Casein kinase II): > 10000 nM; IC50 [6]: 5 nM; IC50 [7]: > 10000 nM; IC50 [8]: 210 nM; IC50 [9]: > 10000 nM
5 | OCCCNc1ccc(-c2cncc(Nc3cccc(Cl)c3)n2)nc1 | > 10000 | > 10000 | 
6 | OCCCNc1cnccc1-c1cncc(Nc2cccc(Cl)c2)n1 | 2220 | 761 | 
7 | OCCCNc1cncc(-c2cncc(Nc3cccc(Cl)c3)n2)n1 | > 10000 | 497 | 
8 | OCCCNc1cc(-c2ccnc(Nc3cccc(Cl)c3)n2)ccn1 | 17 |  | 
9 | OCCCNc1cncc(-c2cc(Nc3cccc(Cl)c3)ncn2)c1 | 2400 | > 10000 | 
10 | OCCCNc1ncc(-c2cncc(Nc3cccc(Cl)c3)n2)s1 | 8080 | 708 | 
11 | OCCCNc1ncc(-c2cncc(Nc3cccc(Cl)c3)n2)o1 | > 10000 | 2110 | 
12 | OCCCNc1cncc(-c2cnc(Nc3cccc(Cl)c3)cn2)c1 | > 10000 | > 10000 | 
13 | OCCCNc1ccc(-c2ncncc2Nc2cccc(Cl)c2)cn1 | > 10000 | > 10000 | 
